Assay results pooled from the literature.
Protocols differ between the studies behind these lines.
ADRA2A: Alpha-2A adrenergic receptor (ADRA2A, Homo sapiens, UniProt P08913)
CA1: Carbonic anhydrase 1 (CA1, Homo sapiens, UniProt P00915)
Protein phosphatase methylesterase 1: Protein phosphatase methylesterase 1 (Homo sapiens, UniProt Q9Y570)
SLC22A11: Solute carrier family 22 member 11 (SLC22A11, Homo sapiens, UniProt Q9NSA0)

`CCCCC1CNC2CCc3ccc(OC)cc3C12` (racemic) has a Ki of 0.26 µM (ADRA2A; ligand displacement, radioligand).
With `CCOC(=O)c1ccc(OC(=O)CCCCCN=C(N)N)cc1` the IC50 was 1.99 µM (Tryptase gamma (Homo sapiens, UniProt Q9NRR2); enzyme activity, inhibitor).
The Ki of `O=C(Nc1cccc(F)c1)Nc1ccc2c(c1)C=CCP(=O)(O)O2` is reported as over 10 µM (CA1; enzyme activity, inhibitor, stopped-flow).
`CC(C)C[C@H]1C(=O)N2CCC[C@H]2[C@]2(O)O[C@](NC(=O)[C@@H]3C=C4c5cccc6[nH]c(Br)c(c56)C[C@H]4N(C)C3)(C(C)C)C(=O)N12` gave an IC50 of 4.85 µM (Synaptic vesicular amine transporter (SLC18A2, Homo sapiens, UniProt Q05940); transporter uptake, inhibitor).
The Ki of `O=C(Nc1ccc2c(c1)C=CCP(=O)(O)O2)Nc1ccccc1Br` is reported as over 10 µM (CA1; enzyme activity, inhibitor, stopped-flow).
The IC50 of `O=C(CP(=O)(Oc1ccccc1)Oc1ccccc1)N/N=C/c1ccncc1Br` is reported as 7 µM (Protein phosphatase methylesterase 1; enzyme activity, inhibitor; lysate).
The Kd of `CC[C@H](C)[C@H](NC(=O)[C@H](CCCCNC(=O)CN(CCNC(=O)CN(CCNC(=O)CN(CCNC(=O)CN(CCNC(=O)[C@H](CCCNC(=N)N)NC(C)=O)C(=O)Cn1ccc(N)nc1=O)C(=O)Cn1cnc2c(=O)[nH]c(N)nc21)C(=O)Cn1cnc2c(=O)[nH]c(N)nc21)C(=O)Cn1ccc(N)nc1=O)NC(=O)[C@H](C)NC(=O)[C@H](CCCNC(=N)N)NC(=O)[C@H](CCCCN)NC(=O)[C@H](CCC(N)=O)NC(=O)[C@H](CCC(N)=O)NC(=O)[C@H](CC(N)=O)NC(=O)[C@@H](NC(=O)[C@H](CC(C)C)NC(=O)[C@H](CC(N)=O)NC(=O)[C@@H]1CCCN1C(=O)[C@H](CC(=O)O)NC(=O)[C@H](CC(C)C)NC(=O)[C@H](C)NC(=O)[C@H](CS)NC(=O)[C@H](CCCC(=O)NCCN(CC(=O)NCCN(CC(=O)NCCN(CC(=O)NCCN(CC(N)=O)C(=O)Cn1cnc2c(=O)[nH]c(N)nc21)C(=O)Cn1ccc(N)nc1=O)C(=O)Cn1ccc(N)nc1=O)C(=O)Cn1cnc2c(=O)[nH]c(N)nc21)NC(=O)[C@H](Cc1c[nH]c2ccccc12)NC(=O)[C@H](Cc1ccc(O)cc1)NC(=O)[C@H](CCCNC(=N)N)NC(=O)[C@H](CC(N)=O)NC(=O)[C@H](CCCNC(=N)N)NC(=O)[C@H](CC1CCCCC1)NC(=O)[C@H](CCC(=O)O)NC(=O)[C@H](CCCCN)NC(=O)[C@H](CO)NC(=O)[C@H](Cc1ccccc1)NC(C)=O)[C@@H](C)O)C(=O)N[C@@H](CCCNC(=N)N)C(=O)N[C@@H](CO)C(=O)N[C@H](C(=O)N[C@@H](Cc1ccc(O)cc1)C(=O)N[C@@H](CCC(=O)O)C(=O)N[C@@H](CCC(=O)O)C(N)=O)[C@@H](C)CC` is reported as 0.00058 µM (Receptor tyrosine-protein kinase erbB-2 (ERBB2, Homo sapiens, UniProt P04626); binding, SPR).
For `N#Cc1c(Cl)c(Cl)c(Cl)c(C#N)c1Cl`, the IC50 was 7.3 µM (SLC22A11; transporter uptake, inhibitor).
`NC(=S)N/N=C1/c2ccccc2[C@@H]2[C@H]1[C@@H](c1ccoc1)[C@H](C(=O)c1ccco1)[C@H]2c1ccoc1` gave an IC50 of 0.748 µM (Carbonic anhydrase 2 (CA2, Homo sapiens, UniProt P00918); enzyme activity, inhibitor, absorbance).
`CC(=O)c1c(C)c2cnc(Nc3ccc(C4CCN(CCS(C)(=O)=O)CC4)cn3)nc2n(C2CCCC2)c1=O` has an IC50 of over 10 µM (Cytochrome P450 2C19 (CYP2C19, Homo sapiens, UniProt P33261); enzyme activity, inhibitor; human, liver microsomes).
With `O=C(Nc1ccc(C(F)(F)F)cc1)Nc1ccc2c(c1)C=CCP(=O)(O)O2` the Ki was over 10 µM (CA1; enzyme activity, inhibitor, stopped-flow).
`O=P(Oc1ccccc1)(Oc1ccccc1)C(NCc1cncc2ccccc12)c1ccc(O)cc1` (stereo not drawn) has an IC50 of 15.5 µM (Protein phosphatase methylesterase 1; enzyme activity, inhibitor; lysate).
`COc1cc2c(cc1OC)CN(CCc1ccc(NC(=O)c3cccc4c(=O)c5cccc(OC)c5[nH]c34)cc1)CC2` gave a Ki of 1.37 µM (ADRA2A; cell-free assay).
`C[CH2][Hg][S]c1ccccc1C(=O)[O-].[Na+]` gave an IC50 of 5 µM (SLC22A11; transporter uptake, inhibitor).
`O=C(Nc1ccc2c(c1)C=CCP(=O)(O)O2)c1ccc2ccccc2c1` gave a Ki of over 10 µM (CA1; enzyme activity, inhibitor, stopped-flow).
